# According to paper PMC6718129 (Drug Design, Development and Therapy, 2019):
# What was measured:
# A-549 cell line = test: Cell cycle distribution by total DNA content; assay type: cell-based, human; details: A-549, 24 and 48 hrs
# Procedure, shortened: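 A-549 cells treated 24 or 48 hr over a range from below 100 µM down to 50 nM, alongside a reference drug. Total DNA content per cell was quantified to assign cell cycle phase, together with immunofluorescent imaging of nuclear phosphorylated Rb. Automated image analysis quantified changes, and IC50 values were taken from dose–response curves.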
# [1] = tested on: phosphorylated Rb protein in A-549 cell line; test: Rb phosphorylation by quantitative immunofluorescence; assay type: cell-based, human; details: A-549, dose-response
# Procedure, shortened: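 A-549 cells were treated with vehicle or test compound (less than 100 µM down to 50 nM) for 24 or 48 hr. Nuclear phospho-Rb was measured by immunofluorescence, and total DNA content per cell gave the cell-cycle phase. Automated image analysis quantified P-Rb changes as dose–response curves, from which IC50 values were taken.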
structure (smiles),measurement,setting,value
CCN(CC)CCNC(=O)c1c(C)[nH]c(/C=C2\C(=O)Nc3ccc(F)cc32)c1C [Sunitinib],Cell cycle influences,A-549 cell line,"increase in the percentage of cells in the S or G2/M phases of the cell cycle, with a concomitant reduction in the G1 phase"
same,levels of phosphorylated Rb protein (immunofluorescence),[1],substantially reduced the extent of phosphorylated Rb protein in a dose-dependent fashion
